In ChEMBL document CHEMBL1150387, “Development and experimental validation of a docking strategy for the generation of kinase-targeted libraries” (J Med Chem, 2008):

Experiments:
[1] = biological target: Tyrosine-protein kinase Lck (Homo sapiens) (UniProt P06239); test: Inhibition of Lck at 10 uM by HTRF assay relative to control
Procedure, shortened: (§1)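 HTRF kinase assay, one panel of kinases. Inhibitor stock 50 µM in 100% DMSO; tested at 10 µM. ATP and substrate at final levels near Km. Final buffer: 50 mM Hepes/NaOH pH 7.4, 40 µM Na3VO4, 0.005% Tween-20, 1 mM DTT, MnCl2 or MgCl2 at kinase-dependent levels. Started by adding ATP/substrate. Reaction run at room temperature, time varied by kinase. Detection mix in 50 mM Hepes pH 7.4, 0.1% BSA, 150 mM KF, incubated ≥1 h at room temperature. Activity expressed as % of uninhibited control; n=2.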

[2] = biological target: Ribosomal protein S6 kinase beta-1 (Homo sapiens) (UniProt P23443); test: Inhibition of p70S6K at 10 uM by HTRF assay relative to control; procedure, shortened: as §1
Chain of Ribosomal protein S6 kinase beta-1 (Homo sapiens) (P23443 whole entry, looked up): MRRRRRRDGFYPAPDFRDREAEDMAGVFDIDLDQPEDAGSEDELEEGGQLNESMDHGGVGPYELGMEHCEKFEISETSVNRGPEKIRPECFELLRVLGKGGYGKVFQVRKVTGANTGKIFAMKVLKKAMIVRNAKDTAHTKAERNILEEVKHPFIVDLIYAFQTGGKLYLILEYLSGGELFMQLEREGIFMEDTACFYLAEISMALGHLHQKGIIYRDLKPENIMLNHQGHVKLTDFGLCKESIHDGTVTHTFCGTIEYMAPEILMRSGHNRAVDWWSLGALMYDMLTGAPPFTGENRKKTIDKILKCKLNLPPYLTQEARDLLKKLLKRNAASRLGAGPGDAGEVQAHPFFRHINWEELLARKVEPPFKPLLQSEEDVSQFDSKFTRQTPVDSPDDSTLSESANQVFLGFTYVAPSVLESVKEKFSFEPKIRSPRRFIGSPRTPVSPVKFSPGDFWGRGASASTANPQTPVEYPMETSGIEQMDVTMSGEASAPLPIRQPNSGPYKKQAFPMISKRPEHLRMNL

[3] = biological target: Mitogen-activated protein kinase 14 (Homo sapiens) (UniProt Q16539); test: Inhibition of p38alpha at 10 uM by HTRF assay relative to control; procedure, shortened: as §1
[4] = biological target: Rho-associated protein kinase 2 (Homo sapiens) (UniProt O75116); test: Inhibition of ROCK2 at 10 uM by HTRF assay relative to control; procedure, shortened: as §1
[5] = biological target: Protein-tyrosine kinase 6 (Homo sapiens) (UniProt Q13882); test: Inhibition of Brk at 10 uM by HTRF assay relative to control; procedure, shortened: as §1
[6] = biological target: Mitogen-activated protein kinase 8 (Homo sapiens) (UniProt P45983); test: Inhibition of JNK1 at 10 uM by HTRF assay relative to control; procedure, shortened: as §1
Chain of Mitogen-activated protein kinase 8 (Homo sapiens) (P45983 whole entry): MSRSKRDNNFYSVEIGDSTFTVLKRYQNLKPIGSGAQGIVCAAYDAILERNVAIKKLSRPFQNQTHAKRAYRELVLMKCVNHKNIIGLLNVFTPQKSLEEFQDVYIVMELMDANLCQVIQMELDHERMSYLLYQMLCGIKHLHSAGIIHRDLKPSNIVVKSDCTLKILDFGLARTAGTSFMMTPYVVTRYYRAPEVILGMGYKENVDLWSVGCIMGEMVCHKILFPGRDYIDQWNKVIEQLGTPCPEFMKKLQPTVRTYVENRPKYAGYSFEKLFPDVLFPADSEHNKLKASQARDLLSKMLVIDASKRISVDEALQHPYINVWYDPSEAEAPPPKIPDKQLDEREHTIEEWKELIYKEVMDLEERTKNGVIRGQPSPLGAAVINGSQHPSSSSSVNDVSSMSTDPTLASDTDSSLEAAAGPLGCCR

[7] = biological target: Mitogen-activated protein kinase 9 (Homo sapiens) (UniProt P45984); test: Inhibition of JNK2 at 10 uM by HTRF assay relative to control; procedure, shortened: as §1
[8] = biological target: Tyrosine-protein kinase Lyn (Homo sapiens) (UniProt P07948); test: Inhibition of Lyn at 10 uM by HTRF assay relative to control; procedure, shortened: as §1
[9] = biological target: Tyrosine-protein kinase ABL1 (Homo sapiens) (UniProt P00519); test: Inhibition of Abl at 10 uM by HTRF assay relative to control; procedure, shortened: as §1
[10] = biological target: High affinity nerve growth factor receptor (Homo sapiens) (UniProt P04629); test: Inhibition of TrkA at 10 uM by HTRF assay relative to control; procedure, shortened: as §1
Chain of High affinity nerve growth factor receptor (Homo sapiens) (P04629 33-796 limits assumed): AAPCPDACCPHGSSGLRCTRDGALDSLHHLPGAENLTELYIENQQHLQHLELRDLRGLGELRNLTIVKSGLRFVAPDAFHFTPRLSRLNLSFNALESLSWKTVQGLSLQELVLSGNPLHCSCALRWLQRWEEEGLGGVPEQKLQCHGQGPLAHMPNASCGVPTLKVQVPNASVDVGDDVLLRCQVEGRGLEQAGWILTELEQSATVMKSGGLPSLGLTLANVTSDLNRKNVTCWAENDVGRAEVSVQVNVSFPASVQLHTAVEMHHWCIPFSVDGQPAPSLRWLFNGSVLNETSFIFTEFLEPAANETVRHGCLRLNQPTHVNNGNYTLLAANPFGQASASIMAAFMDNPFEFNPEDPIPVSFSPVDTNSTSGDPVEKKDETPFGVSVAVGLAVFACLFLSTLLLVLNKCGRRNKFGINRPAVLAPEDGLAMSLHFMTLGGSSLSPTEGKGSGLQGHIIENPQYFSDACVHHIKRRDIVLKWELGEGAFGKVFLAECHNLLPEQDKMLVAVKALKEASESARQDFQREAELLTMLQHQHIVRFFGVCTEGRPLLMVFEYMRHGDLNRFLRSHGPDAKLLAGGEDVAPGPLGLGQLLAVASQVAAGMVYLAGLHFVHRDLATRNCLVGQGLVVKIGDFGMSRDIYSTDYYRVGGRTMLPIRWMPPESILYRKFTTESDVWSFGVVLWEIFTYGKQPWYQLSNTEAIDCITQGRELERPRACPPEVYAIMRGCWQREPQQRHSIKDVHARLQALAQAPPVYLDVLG

[11] = biological target: Vascular endothelial growth factor receptor 2 (Homo sapiens) (UniProt P35968); test: Inhibition of KDR at 10 uM by HTRF assay relative to control; procedure, shortened: as §1
Chain of Vascular endothelial growth factor receptor 2 (Homo sapiens) (P35968 whole entry): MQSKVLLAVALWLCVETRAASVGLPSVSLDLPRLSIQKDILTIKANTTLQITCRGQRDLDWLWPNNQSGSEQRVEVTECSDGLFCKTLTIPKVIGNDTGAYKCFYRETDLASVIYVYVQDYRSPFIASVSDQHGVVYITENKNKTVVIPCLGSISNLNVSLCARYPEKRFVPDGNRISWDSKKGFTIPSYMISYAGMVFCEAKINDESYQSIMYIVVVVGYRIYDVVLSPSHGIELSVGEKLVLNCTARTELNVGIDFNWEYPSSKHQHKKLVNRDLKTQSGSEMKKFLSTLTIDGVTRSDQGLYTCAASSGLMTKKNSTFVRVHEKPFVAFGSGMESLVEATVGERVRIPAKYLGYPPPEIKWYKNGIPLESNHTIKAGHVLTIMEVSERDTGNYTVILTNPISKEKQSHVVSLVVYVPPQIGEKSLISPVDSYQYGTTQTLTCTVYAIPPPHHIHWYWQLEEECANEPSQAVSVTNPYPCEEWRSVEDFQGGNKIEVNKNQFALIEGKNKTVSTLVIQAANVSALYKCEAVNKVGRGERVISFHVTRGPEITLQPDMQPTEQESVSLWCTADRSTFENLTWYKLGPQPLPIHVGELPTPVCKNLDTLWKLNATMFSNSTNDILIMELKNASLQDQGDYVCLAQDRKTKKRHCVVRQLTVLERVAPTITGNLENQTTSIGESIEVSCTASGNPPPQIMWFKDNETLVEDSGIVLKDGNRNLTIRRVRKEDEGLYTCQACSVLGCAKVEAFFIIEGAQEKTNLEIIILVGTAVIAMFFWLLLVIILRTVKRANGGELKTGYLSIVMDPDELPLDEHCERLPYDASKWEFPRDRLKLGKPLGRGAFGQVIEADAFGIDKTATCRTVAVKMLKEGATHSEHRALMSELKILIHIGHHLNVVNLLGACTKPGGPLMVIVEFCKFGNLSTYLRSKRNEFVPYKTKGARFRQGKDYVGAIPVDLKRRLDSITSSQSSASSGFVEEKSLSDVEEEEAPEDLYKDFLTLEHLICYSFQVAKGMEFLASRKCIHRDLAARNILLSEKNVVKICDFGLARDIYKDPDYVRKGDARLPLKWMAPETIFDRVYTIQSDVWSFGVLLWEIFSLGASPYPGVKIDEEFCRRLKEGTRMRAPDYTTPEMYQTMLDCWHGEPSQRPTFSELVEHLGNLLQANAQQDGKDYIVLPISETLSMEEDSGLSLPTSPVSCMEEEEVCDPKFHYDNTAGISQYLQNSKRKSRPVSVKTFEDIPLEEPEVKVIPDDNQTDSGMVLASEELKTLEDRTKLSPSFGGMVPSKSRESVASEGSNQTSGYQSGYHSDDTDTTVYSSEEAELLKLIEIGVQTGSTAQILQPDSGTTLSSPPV

[12] = biological target: RAC-alpha serine/threonine-protein kinase (Homo sapiens) (UniProt P31749); test: Inhibition of AKT1/PKBalpha at 10 uM by HTRF assay relative to control; procedure, shortened: as §1
Chain of RAC-alpha serine/threonine-protein kinase (Homo sapiens) (P31749 whole entry): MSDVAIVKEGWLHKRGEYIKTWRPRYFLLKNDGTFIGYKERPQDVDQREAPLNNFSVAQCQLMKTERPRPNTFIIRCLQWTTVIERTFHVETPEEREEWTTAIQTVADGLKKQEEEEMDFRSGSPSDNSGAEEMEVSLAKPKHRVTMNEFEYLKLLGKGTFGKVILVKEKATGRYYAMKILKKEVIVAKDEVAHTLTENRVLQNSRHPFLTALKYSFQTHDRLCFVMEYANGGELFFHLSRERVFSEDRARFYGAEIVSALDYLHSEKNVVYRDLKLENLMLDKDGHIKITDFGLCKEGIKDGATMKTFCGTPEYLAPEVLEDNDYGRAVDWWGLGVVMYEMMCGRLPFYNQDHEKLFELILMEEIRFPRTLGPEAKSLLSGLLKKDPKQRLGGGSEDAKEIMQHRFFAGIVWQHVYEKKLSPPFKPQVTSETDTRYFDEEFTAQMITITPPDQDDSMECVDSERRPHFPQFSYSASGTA

[13] = biological target: Fibroblast growth factor receptor 1 (Homo sapiens) (UniProt P11362); test: Inhibition of FGFR1 at 10 uM by HTRF assay relative to control; procedure, shortened: as §1
Chain of Fibroblast growth factor receptor 1 (Homo sapiens) (P11362 22-822 limits assumed): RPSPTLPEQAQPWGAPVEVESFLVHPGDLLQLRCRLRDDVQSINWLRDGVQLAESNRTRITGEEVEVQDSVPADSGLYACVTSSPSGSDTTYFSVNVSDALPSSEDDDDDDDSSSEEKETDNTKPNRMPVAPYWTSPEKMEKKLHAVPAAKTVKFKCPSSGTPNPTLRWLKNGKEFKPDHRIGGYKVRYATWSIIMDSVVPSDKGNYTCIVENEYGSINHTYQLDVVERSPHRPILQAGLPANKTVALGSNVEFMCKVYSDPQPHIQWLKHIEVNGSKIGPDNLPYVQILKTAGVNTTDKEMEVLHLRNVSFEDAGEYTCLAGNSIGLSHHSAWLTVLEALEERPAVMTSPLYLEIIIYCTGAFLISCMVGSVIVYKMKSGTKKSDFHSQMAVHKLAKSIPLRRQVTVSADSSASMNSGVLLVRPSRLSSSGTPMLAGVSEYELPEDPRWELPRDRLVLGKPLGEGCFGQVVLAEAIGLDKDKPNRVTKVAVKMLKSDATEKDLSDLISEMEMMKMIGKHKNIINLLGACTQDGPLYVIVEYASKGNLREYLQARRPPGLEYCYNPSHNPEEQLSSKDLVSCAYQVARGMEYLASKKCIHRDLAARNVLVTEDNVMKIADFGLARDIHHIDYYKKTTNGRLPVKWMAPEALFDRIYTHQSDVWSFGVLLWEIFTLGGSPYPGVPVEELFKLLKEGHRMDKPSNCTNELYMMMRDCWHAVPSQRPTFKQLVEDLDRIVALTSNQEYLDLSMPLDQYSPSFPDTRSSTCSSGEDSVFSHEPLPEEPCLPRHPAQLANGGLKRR

[14] = biological target: Serine/threonine-protein kinase Chk2 (Homo sapiens) (UniProt O96017); test: Inhibition of CHK2 at 10 uM by HTRF assay relative to control; procedure, shortened: as §1
[15] = Inhibition of IRK at 10 uM by HTRF assay relative to control; procedure, shortened: as §1
[16] = biological target: Vascular endothelial growth factor receptor 1 (Homo sapiens) (UniProt P17948); test: Inhibition of FLT1 at 10 uM by HTRF assay relative to control; procedure, shortened: as §1
[17] = biological target: T1, Tyrosine-protein kinase JAK3 (Homo sapiens) (UniProt P52333); test: Inhibition of JAK3 at 10 uM by HTRF assay relative to control; procedure, shortened: as §1
T1 sequence (whole entry): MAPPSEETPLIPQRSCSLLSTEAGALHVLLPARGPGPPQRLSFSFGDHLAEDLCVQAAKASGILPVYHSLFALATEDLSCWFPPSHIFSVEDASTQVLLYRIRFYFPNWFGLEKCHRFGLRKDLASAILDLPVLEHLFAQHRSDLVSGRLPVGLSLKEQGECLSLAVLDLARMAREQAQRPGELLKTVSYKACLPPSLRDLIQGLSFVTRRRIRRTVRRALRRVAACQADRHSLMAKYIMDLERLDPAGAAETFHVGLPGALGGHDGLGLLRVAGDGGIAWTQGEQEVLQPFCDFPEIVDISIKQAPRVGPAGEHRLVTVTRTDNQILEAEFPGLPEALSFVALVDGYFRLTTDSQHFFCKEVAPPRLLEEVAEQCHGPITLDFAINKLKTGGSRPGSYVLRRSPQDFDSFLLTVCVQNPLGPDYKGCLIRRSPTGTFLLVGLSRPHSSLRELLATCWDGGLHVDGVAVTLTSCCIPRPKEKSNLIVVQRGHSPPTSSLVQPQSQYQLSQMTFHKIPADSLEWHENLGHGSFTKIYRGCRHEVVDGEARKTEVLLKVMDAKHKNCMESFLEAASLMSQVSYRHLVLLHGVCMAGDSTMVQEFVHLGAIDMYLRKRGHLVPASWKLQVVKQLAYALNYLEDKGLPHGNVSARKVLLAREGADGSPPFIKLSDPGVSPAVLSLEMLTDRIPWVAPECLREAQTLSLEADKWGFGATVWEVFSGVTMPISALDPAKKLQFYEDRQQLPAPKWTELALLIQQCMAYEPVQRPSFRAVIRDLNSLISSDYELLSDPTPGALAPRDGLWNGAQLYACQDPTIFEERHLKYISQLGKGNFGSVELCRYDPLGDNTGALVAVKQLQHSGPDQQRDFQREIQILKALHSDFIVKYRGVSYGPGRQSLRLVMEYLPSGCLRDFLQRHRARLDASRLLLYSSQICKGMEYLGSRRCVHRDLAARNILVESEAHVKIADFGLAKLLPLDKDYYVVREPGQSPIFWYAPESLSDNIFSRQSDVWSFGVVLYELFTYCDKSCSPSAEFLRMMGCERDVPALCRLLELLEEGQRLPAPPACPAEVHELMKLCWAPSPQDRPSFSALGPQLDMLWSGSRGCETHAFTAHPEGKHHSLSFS

Chain of Tyrosine-protein kinase Lck (Homo sapiens) (P06239 2-509 limits assumed): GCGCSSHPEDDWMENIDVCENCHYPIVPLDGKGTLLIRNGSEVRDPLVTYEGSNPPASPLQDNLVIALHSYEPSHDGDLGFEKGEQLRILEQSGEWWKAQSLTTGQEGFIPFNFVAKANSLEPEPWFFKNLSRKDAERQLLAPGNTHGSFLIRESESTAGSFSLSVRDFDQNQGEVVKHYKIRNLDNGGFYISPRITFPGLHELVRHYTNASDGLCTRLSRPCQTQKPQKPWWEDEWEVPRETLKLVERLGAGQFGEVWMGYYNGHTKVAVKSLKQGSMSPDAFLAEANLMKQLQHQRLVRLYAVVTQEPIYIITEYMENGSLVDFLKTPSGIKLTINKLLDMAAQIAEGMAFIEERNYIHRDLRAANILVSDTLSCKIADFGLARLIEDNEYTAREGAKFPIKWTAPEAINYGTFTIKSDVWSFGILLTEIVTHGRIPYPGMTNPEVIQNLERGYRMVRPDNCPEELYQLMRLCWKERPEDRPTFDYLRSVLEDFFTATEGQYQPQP

Compound | inhibition [1] [%] | inhibition [2] [%] | inhibition [3] [%] | inhibition [4] [%] | inhibition [5] [%] | inhibition [6] [%] | inhibition [7] [%] | inhibition [8] [%] | inhibition [9] [%] | inhibition [10] [%] | inhibition [11] [%] | inhibition [12] [%] | inhibition [13] [%] | inhibition [14] [%] | inhibition [15] [%] | inhibition [16] [%] | inhibition [17] [%]
Nc1nc(N2CCOCC2)cc(N2CCC(C(=O)NCc3cccs3)CC2)n1 | 0 | 7 | 8 | 1 | 15 | 0 | 3 | 7 | 0 | 9 | 17 | 0 | 11 | 0 | 0 | 0 | 0
O=C(COc1ccccc1)N1CCN(c2nccc(Nc3ccc4ncsc4c3)n2)CC1 | 22 | 15 | 7 | 7 | 54 | 34 | 44 | 12 | 8 | 9 | 35 | 1 | 16 | 6 | 0 | 3 | 5
O=C(NCc1cccnc1)c1cccc(-c2ccc(Nc3ccc4ncsc4c3)nn2)c1 | 42 | 79 | 0 | 93 | 48 | 55 | 51 | 48 | 23 | 0 | 62 | 5 | 49 | 28 | 73 | 43 | 41
Cc1cccc(Nc2cc(Nc3cccc(C(=O)N(CC(C)O)CC(C)O)c3)ncn2)c1 (configuration not stated) | 26 | 14 | 11 | 2 | 23 | 7 | 8 | 49 | 75 | 11 | 83 | 2 | 59 | 1 | 0 | 83 | 7
Cc1cccc(Oc2ccnc(N3CCN(C(=O)c4c(C)noc4C)CC3)n2)c1 | 0 | 5 | 0 | 0 | 2 | 13 | 6 | 0 | 0 | 8 | 18 | 1 | 5 | 3 | 0 | 7 | 0
Cc1cccc(CN2CCN(c3cc(N(C)c4cccc(C)c4)ncn3)CC2)c1 | 0 | 10 | 1 | 1 | 7 | 9 | 5 | 3 | 2 | 4 | 3 | 5 | 5 | 2 | 0 | 0 | 6
COc1cccc(Nc2cc(N3CCC[C@H]3C(=O)NCCc3ccc(O)cc3)nc(N)n2)c1 | 0 | 7 | 8 | 0 | 14 | 1 | 2 | 6 | 6 | 7 | 6 | 1 | 7 | 0 | 0 | 2 | 0
COC(=O)C(CO)NC(=O)[C@@H]1CCCN1c1nccc(Oc2cccc(C)c2)n1 (some centres not stated) | 0 | 5 | 7 | 0 | 13 | 5 | 8 | 6 | 10 | 4 | 5 | 0 | 0 | 3 | 0 | 0 | 0
O=C(CN1CCN(c2ncnc3c2CN(Cc2ccccc2)CC3)CC1)Nc1cc(F)ccc1F | 0 | 8 | 3 | 0 | 9 | 0 | 1 | 2 | 3 | 10 | 1 | 0 | 0 | 5 | 0 | 0 | 2

The next lines start with the values.

inhibition [1] [%] | inhibition [2] [%] | inhibition [3] [%] | inhibition [4] [%] | inhibition [5] [%] | inhibition [6] [%] | inhibition [7] [%] | inhibition [8] [%] | inhibition [9] [%] | inhibition [10] [%] | inhibition [11] [%] | inhibition [12] [%] | inhibition [13] [%] | inhibition [14] [%] | inhibition [15] [%] | inhibition [16] [%] | inhibition [17] [%] | Compound
37 | 19 | 19 | 7 | 78 | 70 | 53 | 48 | 69 | 56 | 95 | 0 | 80 | 7 | 34 | 72 | 28 | CN(CCc1ccccn1)C(=O)c1cccc(Nc2nccc(Nc3ccc4ncsc4c3)n2)c1
0 | 6 | 0 | 0 | 3 | 0 | 1 | 7 | 2 | 7 | 12 | 0 | 21 | 2 | 0 | 0 | 0 | CN(C)CC(C)(C)CNC(=O)C1CCN(c2cc(N3CCOCC3)nc(N)n2)CC1
0 | 14 | 16 | 0 | 0 | 0 | 2 | 1 | 1 | 10 | 0 | 1 | 0 | 3 | 0 | 0 | 0 | Cc1cccc(Oc2ccnc(N3CCN(CC(=O)Nc4cccc5c4CCCC5)CC3)n2)c1
32 | 16 | 37 | 13 | 10 | 28 | 38 | 29 | 31 | 8 | 22 | 0 | 0 | 0 | 0 | 32 | 0 | O=C(NCc1ccncc1)c1cccc(Nc2cc(Nc3cccc(Br)c3)ncn2)c1
45 | 9 | 3 | 5 | 36 | 49 | 37 | 47 | 38 | 60 | 81 | 0 | 82 | 0 | 66 | 34 | 50 | Cc1cccc(Nc2nccc(Nc3cccc(C(=O)N(C)CCc4ccccn4)c3)n2)c1
100 | 18 | 23 | 29 | 97 | 97 | 88 | 75 | 96 | 75 | 89 | 0 | 86 | 27 | 87 | 39 | 91 | CN(C)CC(C)(C)CNC(=O)c1cccc(Nc2nccc(Nc3ccc4ncsc4c3)n2)c1
0 | 10 | 0 | 0 | 4 | 0 | 5 | 14 | 8 | 12 | 4 | 0 | 4 | 0 | 0 | 6 | 0 | O=C(C1CCN(c2nccc(Nc3ccccc3)n2)CC1)N1CC[C@@H](O)C1
